From PubChem BioAssay
KCNQ1 pot = potentiates or activates the human KCNQ1 potassium channel | B-score at 10 µM | 310,000 compounds, 0.35% hits | P51787 | CHO-K1 KCNQ1, thallium flux FluxOR fluorescence; hits give high values | AID 2648;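 active means fluorescence ratio B-score, a plate-corrected score, at least three library SD, with initial intensity B-score within 5 SD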
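Schedule – 37 °C overnight plating, 90-min dark dye load, 20-min compound pretreatment · System – stable KCNQ1 CHO-K1 line · Probe or stimulus – thallium- and potassium-containing depolarizing buffer · Measured by – kinetic FluxOR fluorescence, 10 s baseline plus 110 s post-stimulus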
hERG protect = compounds protecting human hERG from proarrhythmic drug block; Q12809; CHO-hERG, FluxOR thallium flux, dofetilide IC70 present; activation (rescue from dofetilide block), less the hit threshold, % at 10 µM; 310,000 compounds, 0.51% hits;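 active means activation above the mean of controls blocked by dofetilide plus 5 SD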;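 further: thallium influx through hERG after potassium depolarization seen as dye fluorescence rise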
KCNQ1 block = inhibitors of human KCNQ1 potassium channel; AID 2642; B-score at 10 µM; 310,000 compounds, 1.3% hits; P51787; CHO-K1 KCNQ1, FluxOR thallium flux fluorescence; hits give high values;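 active means compounds whose thallium flux B-score, printed positive for inhibition, exceeds three library SD while starting fluorescence stays within three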;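 further: channel opened by potassium depolarization with thallium stimulus after 20 min compound exposure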
KCNK3 inh = human KCNK3 channel inhibition, primary screen. O14649. CHO-KCNK3 thallium flux, FluxOR fluorescence; hits give low values. B-score at 10 µM. 340,000 compounds, 0.84% hits. AID 602410;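 active means B-score under library mean minus 4 SD, starting fluorescence ratio at most library mean plus 5 SD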;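 further: more negative B-score means stronger inhibition of thallium flux through KCNK3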
Target sequence (O14649 whole entry, looked up): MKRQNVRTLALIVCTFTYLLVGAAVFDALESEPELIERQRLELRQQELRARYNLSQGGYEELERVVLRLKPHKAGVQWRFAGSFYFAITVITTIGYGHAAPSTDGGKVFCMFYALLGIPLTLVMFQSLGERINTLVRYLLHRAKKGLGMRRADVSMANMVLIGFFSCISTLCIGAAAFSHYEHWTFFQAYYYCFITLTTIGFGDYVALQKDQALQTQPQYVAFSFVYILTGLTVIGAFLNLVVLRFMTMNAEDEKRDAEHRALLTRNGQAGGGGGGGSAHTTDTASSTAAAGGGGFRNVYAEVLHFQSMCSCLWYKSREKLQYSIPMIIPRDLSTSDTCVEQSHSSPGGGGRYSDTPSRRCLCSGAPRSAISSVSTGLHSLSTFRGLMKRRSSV
KCNK9 inh = human KCNK9 channel inhibition; Q9NPC2; HEK293 KCNK9, FluxOR thallium flux fluorescence; hits give low values; B-score at 10 µM; 310,000 compounds, 1.2% hits;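 active means ratio B-score over 3 SD below the library mean, with starting fluorescence within 5 SD of its mean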;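 further: negative B-score means less thallium flux so channel inhibition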
KCNK9 inh conf = confirmation of human KCNK9 potassium channel inhibitors | shares compounds with KCNK9 inh | HEK293 KCNK9 cells, FluxOR thallium flux fluorescence | inhibition, % at 10 µM | 4,900 compounds, 43% hits | AID 492992;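 active means thallium signal inhibited by more than 5 SD of the compound-free buffer control wells, on both duplicate plates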;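 further: 0% = assay buffer control wells without compound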
Kir21 sel = tests whether KCNK9 modulators also affect mouse Kir2.1 | shares compounds with KCNK9 inh | Kir2.1 cells, FluxOR thallium flux fluorescence | inhibition, % at 10 µM | 4,900 compounds, 4% hits | AID 492993;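 active means thallium signal drop more than 5 SD beyond the mean of the no-compound control wells, seen in both duplicate plates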;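 further: signal is fluorescence rise after thallium addition divided by baseline fluorescence; plate controls were assay buffer only for no effect and full block by chlorpromazine control for full effect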
HEK293 Tl ctr = second check of KCNK9 modulator effects in non-induced HEK293 cells | shares compounds with KCNK9 inh | FluxOR thallium flux | inhibition, % at 10 µM | 4,900 compounds, 40% hits | AID 492997;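 active means thallium signal drop beyond 5 SD of the untreated control mean, on both duplicate plates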;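 further: plate controls were buffer only IC0 wells for no effect and SID17386958 at its maximal inhibitory level for full effect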
The depositor's hits bear a star; i = inactive; x = no result given. An excerpt weighted towards active compounds, which were near 3.1% of everything screened.

SMILES | KCNQ1 pot | hERG protect | KCNQ1 block | KCNK3 inh | KCNK9 inh | KCNK9 inh conf | Kir21 sel | HEK293 Tl ctr
Cc1cccc(Cl)c1NC(=S)NCCc1ccccn1 | i | -5 | i | i | -8.2* | 44%* | i | 28%*
CCOc1ccccc1OCCCOc1ccc(C)cc1Cl | i | -11 | i | i | i | i | i | 32%*
COc1ccc(C)cc1N(C(=O)c1ccccc1)c1nc2ccccc2s1 | i | -4 | i | i | -10* | 42%* | i | 32%*
CC(/C=C1\SC(=S)N(NS(=O)(=O)c2ccccc2)C1=O)=C\c1ccccc1 | 14* | 10* | i | i | i | i | i | i
Cc1cccc(N2C(=O)N3[C@H](c4ccc(Br)cc4)[C@@H]4C(=O)N(C(C)(C)C)C(=O)[C@@H]4[C@]3(C)C2=O)c1 | i | -7 | i | i | i | x | x | x
N/C(Cc1ccccc1)=N\OC(=O)c1cccc2ccccc12 | i | -5 | i | i | -11* | i | i | i
S=C(Nc1ccc(Oc2ccccc2)cc1)NC1CCCCCC1 | i | -12 | i | i | i | x | x | x
COc1ccc(OCC(=O)NC(=S)Nc2ccccc2F)cc1 | i | -2 | i | i | i | i | i | i
Cc1cc(C(=O)N2CCCC(N3CCN(c4cccc(Cl)c4)CC3)C2)nn1C (configuration not stated) | i | -6 | i | i | i | x | x | x
Oc1ccc(/C=N/n2c(COc3ccccc3)n[nH]c2=S)c(O)c1 | i | -15 | i | i | -8.3* | 48%* | i | 35%*
COc1ccc(N2CCN(Cc3cc4c(cc3Br)OCCO4)CC2)cc1 | i | -19 | i | i | i | i | i | i
CCC1CN(C(=O)NCc2cccc(OC)c2)c2ccccc2O1 (configuration not stated) | i | -2 | i | i | i | i | i | i
COc1ccccc1CC(O)CC1c2c(cc3c(c2OC)OCO3)CCN1C (configuration not stated) | x | x | x | i | x | x | x | x
CN(C)S(=O)(=O)Oc1ccsc1C(=O)Nc1ccc(Cl)cc1 | i | -8 | i | -11* | -11* | 33%* | i | 40%*
Cc1ccccc1CCN1CCCC(CN(C)C(=O)c2ccc3ncccc3c2)C1 (configuration not stated) | i | -4 | i | i | i | x | x | x
CC(=O)NC(=S)Nc1ccc(N2CCOCC2)c(S(=O)(=O)Nc2cc(Cl)ccc2Cl)c1 | i | -25 | i | i | -15* | 66%* | i | 27%*
Cc1cc(C)c(S(=O)(=O)c2c(C)cccc2C)c(OCC(C)C)n1 | i | -16 | i | i | -9.9* | 59%* | i | 42%*
NC(=O)C1CCN(C(=O)Cc2ccsc2)CC1 | i | -9 | i | i | i | x | x | x
Cc1ccc(Cl)cc1N1CCN(CC(O)COCc2ccco2)CC1 (configuration not stated) | i | -11 | i | i | i | i | i | i
COc1ccc(N2C(=O)/C(=C\c3ccco3)N=C2SCC(=O)NC(C)C)cc1Cl | i | -5 | i | i | -12* | 78%* | i | 36%*
Cc1ccc(-c2csc3ncn(CC#N)c(=O)c23)cc1 | i | -11 | i | i | i | x | x | x
CCN(C(=O)COC(=O)c1oc2ccccc2c1C)c1c(N)n(Cc2ccccc2)c(=O)[nH]c1=O | x | x | x | i | x | x | x | x
O=C(CN1C(=O)NC2(CCCC2)C1=O)Nc1nc(-c2ccccc2)cs1 | i | -3 | i | i | i | x | x | x
O=C(Cc1ccccc1)N/N=C/c1cc(Br)cc(Br)c1O | i | -7 | i | i | i | x | x | x
COc1cc(/C=N\Nc2nc3ccccc3[nH]2)cc(OC)c1OC | i | -12 | i | i | i | x | x | x
SMILES | KCNQ1 pot | hERG protect | KCNQ1 block | KCNK3 inh | KCNK9 inh | KCNK9 inh conf | Kir21 sel | HEK293 Tl ctr
Cc1ccc(NC(=O)c2cccs2)cc1NC(=O)c1ccccc1Cl | i | -4 | i | i | i | x | x | x
N#CC1=C(N)Oc2cc(N)ccc2C1c1cccc(F)c1 (configuration not stated) | i | 0 | i | i | i | x | x | x
N#C/C(=C\c1ccc(-c2ccc([N+](=O)[O-])cc2)o1)C(=O)Nc1nc(-c2cccs2)cs1 | i | -10 | i | i | i | x | x | x
COC(=O)C(c1ccccc1)C(C(=O)OC)c1ccccc1 (configuration not stated) | i | -7 | i | i | i | x | x | x
Cc1ccc(CN2CCN(C(=O)c3cccc4ccccc34)CC2)cc1 | i | -11 | i | i | i | x | x | x
O=C(OCC(=O)N1CCN(C(=O)c2ccco2)CC1)c1ccccc1NCCO | i | -8 | i | i | i | x | x | x
Cc1ccc(N=Nc2c(O)ccc3n[nH]nc23)cc1 | i | -9 | i | i | i | i | i | i
COC(=O)c1ccc(-c2noc(CN(C)CCC3CCCCO3)n2)cc1 (configuration not stated) | i | -5 | i | i | i | i | i | i
CCn1cc(CCCC(=O)NCc2ccc(OC)cc2)c2ccccc21 | i | -3 | i | i | i | i | i | i
O=C(Nc1ccccc1-c1nnc(SCc2ccccc2Cl)o1)c1ccccc1 | i | -8 | i | i | i | i | i | i
CCCc1ccc2oc(C(=O)N3CCN(C4CCS(=O)(=O)C4)CC3)c(C)c2c1 (configuration not stated) | i | -11 | i | i | i | x | x | x
Cc1ccc(-n2nc3c(c2NC(=O)c2ccc4c(c2)OCO4)CS(=O)(=O)C3)cc1C | i | -6 | i | i | i | x | x | x
CCOc1ccc(CCNC(=O)COC(=O)COc2cc(C)cc(C)c2)cc1OCC | i | -16 | i | i | i | x | x | x
C=CC1CN2CCC1CC2C(O)c1ccnc2ccc(OC)cc12 (configuration not stated) | x | x | x | i | x | x | x | x
Cn1c(SCc2ccccc2Cl)nc2ccccc21 | i | -10 | i | i | -8.4* | 66%* | i | i
